In ChEMBL document CHEMBL4393665 (Eur J Med Chem, 2019):

Tests used:
[1] = Half life in PBS at 1 uM by LC-MS/MS analysis; format: physicochemical
Outline: (§1)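 Samples were incubated in phosphate buffer or human plasma and analysed by LC-MS/MS in product ion scan mode. Analyte concentration was monitored over incubation time. The slope of ln(concentration) versus time gave the first-order degradation rate constant k, and t1/2 was calculated from k. Ketoprofen ethyl ester served as a reference to confirm that the plasma batch was enzymatically active.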

[2] = Half life in human plasma at 1 uM by LC-MS/MS analysis; format: ADME, cell-free; outline: as §1
[3] = Drug degradation in human plasma at 1 uM measured upto 120 mins by LC-MS/MS analysis; format: ADME, cell-free; details: 2 h; outline: as §1
[4] = target: T1, ATP-dependent translocase ABCB1 (Homo sapiens, UniProt P08183); test: Inhibition of P-gp in human K562/DOX cells assessed as drug level causing maximum increase in nuclear pirarubicin concentration incubated for 30 mins by spectroflurometry relative to control; format: cell-based; details: 0.5 h
Outline: (§2)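 Pirarubicin uptake into nuclei was measured in P-gp-overexpressing, doxorubicin-resistant K562/DOX cells. [I]0.5 is the modulator concentration giving a half-maximal increase (α = 0.5) in nuclear pirarubicin concentration. αmax is the maximum increase obtainable in resistant cells. Mean ± SE of three independent experiments.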

[5] = target: T1, ATP-dependent translocase ABCB1; test: Inhibition of P-gp in human K562/DOX cells assessed as drug level causing 50% increase in nuclear pirarubicin concentration incubated for 30 mins by spectroflurometry; format: cell-based; details: read-out: I0.5; outline: as §2
[6] = target: T1, ATP-dependent translocase ABCB1; test: Inhibition of P-glycoprotein (unknown origin) in MDCK-MDR1 assessed as inhibtion of calcein-AM transport incubated for 30 mins by fluorescence assay; format: cell-based
[7] = target: T1, ATP-dependent translocase ABCB1; test: Inhibition of P-glycoprotein-mediated Rhodamine-123 efflux in human K562 cells assessed as Rhodamine-123 accumulation at 1 uM preincubated for 15 mins followed by Rhodamine-123 addition measured after 30 mins by flow cytometry; format: cell-based; details: k562, 0.5 h
[8] = target: T1, ATP-dependent translocase ABCB1; test: Inhibition of P-glycoprotein (unknown origin) in MDCK-MDR1 assessed as reduction of ATP consumption pre-incubated for 2 hrs followed by substrate addition shaken for 5 mins by luminescence assay; format: cell-based; details: mdck-mdr1, 5 min
[9] = target: T2, Broad substrate specificity ATP-binding cassette transporter ABCG2 (Homo sapiens, UniProt Q9UNQ0); test: Inhibition of BCRP (unknown origin) in MDCK-BCRP assessed as inhibtion of hoechst 33342 transport incubated for 30 mins by fluorescence assay
T2 sequence (Q9UNQ0 whole entry): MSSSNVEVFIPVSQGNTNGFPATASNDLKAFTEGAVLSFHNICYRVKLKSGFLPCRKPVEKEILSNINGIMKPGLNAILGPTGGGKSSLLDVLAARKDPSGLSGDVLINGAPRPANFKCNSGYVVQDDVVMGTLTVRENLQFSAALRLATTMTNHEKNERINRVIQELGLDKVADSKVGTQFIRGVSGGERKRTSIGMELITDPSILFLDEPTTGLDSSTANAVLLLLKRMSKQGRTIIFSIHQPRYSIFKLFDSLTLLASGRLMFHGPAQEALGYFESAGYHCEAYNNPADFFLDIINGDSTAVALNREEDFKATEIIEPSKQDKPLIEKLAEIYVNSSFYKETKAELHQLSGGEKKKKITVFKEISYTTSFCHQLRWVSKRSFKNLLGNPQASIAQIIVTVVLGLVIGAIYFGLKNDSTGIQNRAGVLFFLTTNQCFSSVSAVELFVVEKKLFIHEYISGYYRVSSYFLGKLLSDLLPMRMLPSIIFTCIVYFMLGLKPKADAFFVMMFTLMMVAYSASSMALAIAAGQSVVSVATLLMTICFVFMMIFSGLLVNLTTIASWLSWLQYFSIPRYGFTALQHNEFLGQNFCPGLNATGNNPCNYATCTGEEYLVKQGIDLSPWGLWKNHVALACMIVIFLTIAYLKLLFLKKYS

[10] = target: T1, ATP-dependent translocase ABCB1; test: Inhibition of P-glycoprotein-mediated Rhodamine-123 efflux in human K562/DOX cells assessed as […] at 1 uM […] by flow cytometry relative to control; format: cell-based; parameters: scale not given: the % may be the effect or the level left; details: 0.5 h
Outline: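 K562/DOX cells were loaded with 5 µM rhodamine-123 for 30 min. They were then washed and held 10 min in rhodamine-free medium, with or without modulator at 1.0 µM. Verapamil at 3.0 µM was the reference. Flow cytometry median fluorescence after efflux was divided by that after uptake and expressed as a percentage. Mean ± SE of three independent experiments.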

T1 sequence (P08183 whole entry): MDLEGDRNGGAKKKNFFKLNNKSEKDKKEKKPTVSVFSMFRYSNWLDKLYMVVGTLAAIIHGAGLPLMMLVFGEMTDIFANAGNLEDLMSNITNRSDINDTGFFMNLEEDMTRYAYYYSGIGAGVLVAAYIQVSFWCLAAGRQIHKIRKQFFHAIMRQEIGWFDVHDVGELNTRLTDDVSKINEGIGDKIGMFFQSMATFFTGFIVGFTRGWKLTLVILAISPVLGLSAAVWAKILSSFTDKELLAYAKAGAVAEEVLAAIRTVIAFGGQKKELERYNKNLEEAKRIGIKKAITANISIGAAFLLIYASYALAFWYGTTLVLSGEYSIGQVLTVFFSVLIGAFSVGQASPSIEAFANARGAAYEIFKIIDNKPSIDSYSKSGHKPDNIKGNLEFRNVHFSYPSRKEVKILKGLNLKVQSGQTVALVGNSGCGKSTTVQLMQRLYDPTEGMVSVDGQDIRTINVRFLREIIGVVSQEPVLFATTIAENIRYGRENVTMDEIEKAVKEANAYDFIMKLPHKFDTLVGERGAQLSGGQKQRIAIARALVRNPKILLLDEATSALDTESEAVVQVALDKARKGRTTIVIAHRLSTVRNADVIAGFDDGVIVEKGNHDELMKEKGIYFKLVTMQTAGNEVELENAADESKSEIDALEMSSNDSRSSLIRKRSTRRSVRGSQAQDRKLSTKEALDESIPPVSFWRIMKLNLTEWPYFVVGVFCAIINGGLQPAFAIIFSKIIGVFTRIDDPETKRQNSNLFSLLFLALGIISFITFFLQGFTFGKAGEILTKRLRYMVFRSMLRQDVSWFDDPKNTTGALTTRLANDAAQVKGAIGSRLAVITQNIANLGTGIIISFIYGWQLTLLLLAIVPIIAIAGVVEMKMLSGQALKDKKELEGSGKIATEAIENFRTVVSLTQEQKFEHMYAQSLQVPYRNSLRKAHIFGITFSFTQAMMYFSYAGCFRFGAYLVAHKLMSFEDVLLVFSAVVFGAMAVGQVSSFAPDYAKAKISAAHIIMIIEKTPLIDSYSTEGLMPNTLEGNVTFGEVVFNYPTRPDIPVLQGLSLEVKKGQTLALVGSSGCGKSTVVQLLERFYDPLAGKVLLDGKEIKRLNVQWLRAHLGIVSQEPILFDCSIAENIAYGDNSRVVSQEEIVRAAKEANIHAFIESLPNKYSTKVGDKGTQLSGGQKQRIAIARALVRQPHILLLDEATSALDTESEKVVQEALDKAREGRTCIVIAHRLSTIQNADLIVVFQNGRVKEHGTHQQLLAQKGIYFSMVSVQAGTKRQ

Compound | half-life at 1 µM [1] [h] | half-life at 1 µM [2] [h] | Stability [3] | Alpha max [4] | IC50 [5] [nM] | EC50 [6] [nM] | inhibition (INH) [7] | inhibition (INH) [8] | EC50 [9] [nM] | Activity [10] [%]
CCOC(=O)C(C)c1cccc(C(=O)c2ccccc2)c1 (stereo not given) |  | 1.78 |  |  |  |  |  |  |  | 
COc1cc(/C=C/C(=O)OCCN(C)CCCCCCCOC(=O)c2cc(OC)c(OC)c(OC)c2)cc(OC)c1OC | > 4 | > 4 |  | 0.79 | 70 |  |  |  |  | 
COc1cc(/C=C/C(=O)OCCCCCCCN(C)CCOC(=O)c2c3ccccc3cc3ccccc23)cc(OC)c1OC | > 4 | > 4 |  | 0.98 | 20 |  |  |  |  | 
COc1cc(/C=C/C(=O)OCCN(C)CCCCCCCCOC(=O)c2c3ccccc3cc3ccccc23)cc(OC)c1OC | > 4 | > 4 |  | 0.96 | 40 | 920 | Not Active | Not Active | 5100 | 
COc1cc(/C=C/C(=O)OCCCN(C)CCCCCCCOC(=O)c2c3ccccc3cc3ccccc23)cc(OC)c1OC | > 4 | > 4 |  | 0.88 | 40 | 260 | Not Active | Not Active | 3000 | 84.7
COc1cc(/C=C/C(=O)OCCCCCCN(C)CCCOC(=O)c2c3ccccc3cc3ccccc23)cc(OC)c1OC | > 4 | > 4 |  | 0.99 | 30 |  |  |  |  | 
COc1cc(/C=C/C(=O)OCCN(C)CCCCCCOC(=O)c2cc(OC)c(OC)c(OC)c2)cc(OC)c1OC | > 4 | > 4 |  | 0.91 | 460 |  |  |  |  | 
COc1cc(/C=C/C(=O)OCCCCN(C)CCCCCOC(=O)c2c3ccccc3cc3ccccc23)cc(OC)c1OC | > 4 | > 4 |  | 0.94 | 40 |  |  |  |  | 
COc1cc(/C=C/C(=O)OCCCN(C)CCCCCCOC(=O)c2c3ccccc3cc3ccccc23)cc(OC)c1OC | > 4 | > 4 |  | 0.92 | 40 |  |  |  |  | 
COc1cc(/C=C/C(=O)OCCCCCN(C)CCCCOC(=O)c2c3ccccc3cc3ccccc23)cc(OC)c1OC | > 4 | > 4 |  | 0.99 | 30 |  |  |  |  | 
COc1cc(/C=C/C(=O)OCCCCCCN(C)CCOC(=O)c2cc(OC)c(OC)c(OC)c2)cc(OC)c1OC | > 4 | > 4 |  | 0.77 | 190 |  |  |  |  | 
COc1cc(/C=C/C(=O)OCCCCN(C)CCCCCCOC(=O)c2c3ccccc3cc3ccccc23)cc(OC)c1OC | > 4 | > 4 |  | 0.95 | 10 | 850 | Not Active | Active | 3300 | 64.6
COc1cc(/C=C/C(=O)OCCCCCCN(C)CCOC(=O)c2c3ccccc3cc3ccccc23)cc(OC)c1OC | > 4 | > 4 |  | 0.94 | 40 |  |  |  |  | 
COc1cc(/C=C/C(=O)OCCN(C)CCCCCCCOC(=O)c2c3ccccc3cc3ccccc23)cc(OC)c1OC | > 4 | > 4 |  | 0.88 | 170 |  |  |  |  | 
COc1cc(/C=C/C(=O)OCCN(C)CCCCCCOC(=O)c2c3ccccc3cc3ccccc23)cc(OC)c1OC | > 4 | > 4 |  | 0.79 | 200 |  |  |  |  | 
COc1cc(/C=C/C(=O)OCCCCCCCN(C)CCCOC(=O)c2c3ccccc3cc3ccccc23)cc(OC)c1OC | > 4 | > 4 |  | 0.93 | 10 | 230 | Not Active | Not Active | 3900 | 
COc1cc(/C=C/C(=O)OCCCCCCCCN(C)CCOC(=O)c2c3ccccc3cc3ccccc23)cc(OC)c1OC | > 4 | > 4 |  | 0.99 | 50 | 340 | Not Active | Not Active | 5400 | 

Other lines, results leading:

half-life at 1 µM [1] [h] | half-life at 1 µM [2] [h] | Stability [3] | Alpha max [4] | IC50 [5] [nM] | EC50 [6] [nM] | inhibition (INH) [7] | inhibition (INH) [8] | EC50 [9] [nM] | Activity [10] [%] | Compound
> 4 | > 4 |  |  |  |  |  |  |  |  | COc1cc(/C=C/C(=O)OCCCCCN(C)CCCCCOC(=O)c2cc(OC)c(OC)c(OC)c2)cc(OC)c1OC
> 4 | 0.683 | Unstable |  |  |  |  |  |  |  | COc1cc(/C=C/C(=O)OCCCN(C)CCCCCOC(=O)c2cc(OC)c(OC)c(OC)c2)cc(OC)c1OC
> 4 | > 4 |  |  |  |  |  |  |  |  | COc1cc(/C=C/C(=O)OCCCCCN(C)CCCOC(=O)c2cc(OC)c(OC)c(OC)c2)cc(OC)c1OC
> 4 | > 4 |  | 0.9 | 240 |  |  |  |  |  | COc1cc(/C=C/C(=O)OCCCCCCN(C)CCCOC(=O)c2cc(OC)c(OC)c(OC)c2)cc(OC)c1OC
> 4 | > 4 |  | 0.99 | 10 | 200 | Not Active | Active | 16000 |  | COc1cc(/C=C/C(=O)OCCCCCCN(C)CCCCOC(=O)c2cc(OC)c(OC)c(OC)c2)cc(OC)c1OC
> 4 | > 4 |  | 0.91 | 40 | 220 | Not Active | Not Active | 4500 |  | COc1cc(/C=C/C(=O)OCCN(C)CCCCCCCCOC(=O)c2cc(OC)c(OC)c(OC)c2)cc(OC)c1OC
> 4 | > 4 |  | 0.94 | 100 |  |  |  |  |  | COc1cc(/C=C/C(=O)OCCCCCN(C)CCCCOC(=O)c2cc(OC)c(OC)c(OC)c2)cc(OC)c1OC
> 4 | 2.05 | Unstable | 0.99 | 70 |  |  |  |  |  | COc1cc(/C=C/C(=O)OCCCCN(C)CCCCCCOC(=O)c2cc(OC)c(OC)c(OC)c2)cc(OC)c1OC
> 4 | 0.65 | Unstable | 0.99 | 390 |  |  |  |  |  | COc1cc(/C=C/C(=O)OCCCN(C)CCCCCCOC(=O)c2cc(OC)c(OC)c(OC)c2)cc(OC)c1OC
> 4 | > 4 |  | 0.93 | 20 | 300 | Not Active | Not Active | 3800 |  | COc1cc(/C=C/C(=O)OCCCCCCCCN(C)CCOC(=O)c2cc(OC)c(OC)c(OC)c2)cc(OC)c1OC
> 4 | 0.75 | Unstable | 0.97 | 80 |  |  |  |  |  | COc1cc(/C=C/C(=O)OCCCN(C)CCCCCCCOC(=O)c2cc(OC)c(OC)c(OC)c2)cc(OC)c1OC
> 4 | > 4 |  | 0.99 | 40 |  |  |  |  |  | COc1cc(/C=C/C(=O)OCCCCCCCN(C)CCOC(=O)c2cc(OC)c(OC)c(OC)c2)cc(OC)c1OC
> 4 | > 4 | Stable | 0.99 | 270 |  |  |  |  |  | COc1cc(/C=C/C(=O)OCCCCN(C)CCCCCOC(=O)c2cc(OC)c(OC)c(OC)c2)cc(OC)c1OC
